pEC50: −log10 of the molar value.

For one data set, the system named is HepG2. Briefly: Cytotoxicity against HepG2 2.2.15 cells. Conditions: Homo sapiens. The data set is classed as functional. Summed up: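 HepG2 2.2.15 cells exposed to compound; CC50 defined as the concentration causing 50% extinction of the cells.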
In another data set the test system is Hepatitis B virus. Nature of the data set: Antiviral activity against HBV assessed as inhibition of cytoplasmic HBV-DNA synthesis. Format: functional, organism-based. An outline of the steps: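 Run in HepG2 2.2.15 cells; EC50 taken as the concentration giving 50% inhibition of cytoplasmic HBV-DNA synthesis.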
Data set [1] is described as follows: Selectivity index, ratio of CC50 for HepG2 2.2.15 cells to EC50 for HBV. Format: functional. Summed up: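 In HepG2 2.2.15 cells: SI calculated as CC50 (50% extinction of the cells) divided by EC50 (50% inhibition of cytoplasmic HBV-DNA synthesis).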
Data set [2] in a line: Metabolic stability assessed as half life in human plasma. Format: ADME, cell-free.

`CC(C)C[C@H](N)C(=O)SCCOP(=O)(COCCn1cnc2c(N)ncnc21)OCCSC(=O)[C@@H](N)CC(C)C.Cl` yielded a cytotoxic concentration (CC50) in the data set with HepG2 of 3410 µM. In addition, the pEC50 in the data set on Hepatitis B virus is 6.68. The “Ratio CC50/EC50” value in data set [1] worked out at 16129.
Compound `CC(C)[C@H](N)C(=O)OCOP(=O)(COCCn1cnc2c(N)ncnc21)OCOC(=O)[C@@H](N)C(C)C.Cl` displayed a CC50 with HepG2 of 3380 µM. Besides, the pEC50 in the data set with Hepatitis B virus is 6.52. Besides, the “Ratio CC50/EC50” value in data set [1] worked out at 11094.
As for `Cl.Nc1ncnc2c1ncn2CCOCP(=O)(OCCOC(=O)[C@@H](N)Cc1ccccc1)OCCOC(=O)[C@@H](N)Cc1ccccc1`, the half-life in data set [2] is 0.25 h. For the same compound, the midpoint of cytotoxicity in the data set with HepG2, the CC50, lay at 2590 µM. Besides, the negative logarithm of the EC50 (pEC50) in the data set on Hepatitis B virus is 6.51. For the same compound, the “Ratio CC50/EC50” value in data set [1] came to 8354.
In the case of `CC(C)(C)C(=O)OCOP(=O)(COCCn1cnc2c(N)ncnc21)OCOC(=O)C(C)(C)C.Cl`, the half-life in data set [2] worked out at 0.75 h. The midpoint of cytotoxicity with HepG2, the CC50, lay at 540 µM. Further, the pEC50 in the data set on Hepatitis B virus was 6.29. Further, the “Ratio CC50/EC50” value in data set [1] came to 1044.
`Cl.Nc1ccn([C@@H]2CS[C@H](CO)O2)c(=O)n1`: in the data set on HepG2, half-maximal cytotoxicity (CC50) was put at 230 µM. Further, in the data set on Hepatitis B virus, the negative logarithm of the EC50 (pEC50) is 7.09. Moreover, the “Ratio CC50/EC50” value in data set [1] is 2850.
In the case of `CC(C)[C@H](N)C(=O)OCCOP(=O)(COCCn1cnc2c(N)ncnc21)OCCOC(=O)[C@@H](N)C(C)C.Cl`, the half-life in data set [2] came to 2 h. Moreover, the half-maximal cytotoxic concentration (CC50) in the data set with HepG2 worked out at 2590 µM. For the same compound, the negative logarithm of the EC50 (pEC50) with Hepatitis B virus is 5.88. Moreover, the “Ratio CC50/EC50” value in data set [1] amounted to 1974.
As for `Cl.Nc1ncnc2c1ncn2CCOCP(=O)(OCOC(=O)[C@@H](N)Cc1ccccc1)OCOC(=O)[C@@H](N)Cc1ccccc1`, the pEC50 in the data set on Hepatitis B virus was 6.18. In addition, the “Ratio CC50/EC50” value in data set [1] is given as 23312.
For `CC(C)[C@H](N)C(=O)SCCOP(=O)(COCCn1cnc2c(N)ncnc21)OCCSC(=O)[C@@H](N)C(C)C.Cl` the same measures were 6.12 and 38167.
`C[C@H](N)C(=O)OCCOP(=O)(COCCn1cnc2c(N)ncnc21)OCCOC(=O)[C@H](C)N.Cl` registered a CC50 in the data set with HepG2 of 1840 µM. In addition, in the data set on Hepatitis B virus, the pEC50 is 4.90. The “Ratio CC50/EC50” value in data set [1] came to 146.
For `CC(C)C[C@H](N)C(=O)OCOP(=O)(COCCn1cnc2c(N)ncnc21)OCOC(=O)[C@@H](N)CC(C)C.Cl` the same measures were 8560 µM, 6.47 and 25111.
As to `CC(C)C[C@H](N)C(=O)OCCOP(=O)(COCCn1cnc2c(N)ncnc21)OCCOC(=O)[C@@H](N)CC(C)C.Cl`, the half-life in data set [2] turned out to be 4.5 h. The CC50 in the data set on HepG2 came to 6640 µM. The negative-log EC50 (pEC50) in the data set with Hepatitis B virus is 7.02. The “Ratio CC50/EC50” value in data set [1] is 69523.
Consider `Cl.Nc1ncnc2c1ncn2CCOCP(=O)(OCCSC(=O)[C@@H](N)Cc1ccccc1)OCCSC(=O)[C@@H](N)Cc1ccccc1`, for which the pEC50 with Hepatitis B virus is 6.68. Besides, the “Ratio CC50/EC50” value in data set [1] is 52727.
In the data set with HepG2, `C[C@H](N)C(=O)SCCOP(=O)(COCCn1cnc2c(N)ncnc21)OCCSC(=O)[C@H](C)N.Cl` displayed a CC50 of 2420 µM. Further, the pEC50 in the data set on Hepatitis B virus is 5.81. Besides, the “Ratio CC50/EC50” value in data set [1] turned out to be 1548.
On to `Cl.NCC(=O)SCCOP(=O)(COCCn1cnc2c(N)ncnc21)OCCSC(=O)CN`, for which the half-maximal cytotoxic concentration (CC50) in the data set on HepG2 turned out to be 259 µM. Further, the pEC50 in the data set with Hepatitis B virus was 4.99. Further, the “Ratio CC50/EC50” value in data set [1] turned out to be 25.

These data come from ChEMBL document CHEMBL1138398, “Design and synthesis of novel bis(L-amino acid) ester prodrugs of 9-[2-(phosphonomethoxy)ethyl]adenine (PMEA) with improved anti-HBV activity” (Bioorg Med Chem Lett, 2007).
